Active and inactive are the calls of the source. No cut-off for these calls is given here.
What was measured:
[1] = Ratio of drug concentration in brain to plasma in mouse at 300 ppm administered as rodent chow for 14 days; assay type: ADME, cell-free; settings: route po, time 14 day, read-out: BPR
[2] = Half-life in mouse at 1.92 mg/kg, iv administered as single dose; assay type: ADME, organism-based; settings: in vivo
[3] = system: Mus musculus; assay: Antialzheimer activity in 5XFAD mouse assessed as percent change in claudin-5 intensity of Thio-S negative thalamus at 1200 ppm administered as rodent chow starting from 1.5 months and measured after 4 months by immunolabeling analysis relative to control; assay type: functional; settings: route po, time 2.5 months, 1825 h
[4] = target: Vascular endothelial growth factor receptor 2 (Homo sapiens, UniProt P35968); assay: Inhibition of KDR (unknown origin)
Chain of Vascular endothelial growth factor receptor 2 (P35968 whole entry): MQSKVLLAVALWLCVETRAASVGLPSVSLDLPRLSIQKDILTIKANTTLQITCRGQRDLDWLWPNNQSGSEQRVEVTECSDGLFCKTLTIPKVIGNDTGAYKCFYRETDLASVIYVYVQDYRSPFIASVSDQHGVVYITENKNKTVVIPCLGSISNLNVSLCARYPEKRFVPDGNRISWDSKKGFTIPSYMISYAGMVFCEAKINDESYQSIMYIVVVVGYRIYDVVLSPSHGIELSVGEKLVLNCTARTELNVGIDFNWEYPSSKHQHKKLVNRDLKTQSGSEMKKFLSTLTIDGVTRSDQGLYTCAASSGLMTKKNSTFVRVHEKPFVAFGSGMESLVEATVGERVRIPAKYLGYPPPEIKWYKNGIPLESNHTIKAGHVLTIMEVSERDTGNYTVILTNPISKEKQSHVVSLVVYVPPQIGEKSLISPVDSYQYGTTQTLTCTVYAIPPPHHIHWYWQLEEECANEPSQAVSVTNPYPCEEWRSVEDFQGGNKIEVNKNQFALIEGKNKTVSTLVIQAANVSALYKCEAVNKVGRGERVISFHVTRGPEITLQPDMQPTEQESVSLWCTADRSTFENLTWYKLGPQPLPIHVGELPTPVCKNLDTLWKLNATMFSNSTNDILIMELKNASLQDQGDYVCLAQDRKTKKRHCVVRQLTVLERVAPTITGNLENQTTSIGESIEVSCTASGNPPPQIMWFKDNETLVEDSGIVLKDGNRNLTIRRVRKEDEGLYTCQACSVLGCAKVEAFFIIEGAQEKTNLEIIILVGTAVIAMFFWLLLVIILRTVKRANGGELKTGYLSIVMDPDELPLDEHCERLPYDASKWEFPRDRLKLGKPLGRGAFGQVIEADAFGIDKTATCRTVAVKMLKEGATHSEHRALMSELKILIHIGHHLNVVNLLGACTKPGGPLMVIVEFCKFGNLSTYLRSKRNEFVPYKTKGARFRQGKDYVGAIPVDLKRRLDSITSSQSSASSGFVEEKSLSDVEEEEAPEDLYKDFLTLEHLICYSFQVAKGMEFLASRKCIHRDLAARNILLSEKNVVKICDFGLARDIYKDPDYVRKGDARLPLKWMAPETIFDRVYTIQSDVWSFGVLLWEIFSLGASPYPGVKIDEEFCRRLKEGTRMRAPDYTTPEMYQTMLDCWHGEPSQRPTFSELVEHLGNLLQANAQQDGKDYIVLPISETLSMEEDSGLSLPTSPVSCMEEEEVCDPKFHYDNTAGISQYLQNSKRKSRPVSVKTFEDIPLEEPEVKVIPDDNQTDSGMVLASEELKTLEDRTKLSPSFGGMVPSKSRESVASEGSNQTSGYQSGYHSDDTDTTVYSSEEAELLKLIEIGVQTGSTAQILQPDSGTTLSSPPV

[5] = system: Mus musculus; assay: Prevention of Trem2 gene upregulation in 5XFAD mouse hippocampus at 1200 ppm administered as rodent chow starting from 1.5 months and measured after 7 months by Nanostring analysis; assay type: functional, tissue-based; settings: route po, time 5.5 months
[6] = target: Casein kinase II subunit alpha (Homo sapiens, UniProt P68400); assay: Inhibition of CSNK2A1 (unknown origin)
Chain of Casein kinase II subunit alpha (P68400 whole entry, canonical isoform): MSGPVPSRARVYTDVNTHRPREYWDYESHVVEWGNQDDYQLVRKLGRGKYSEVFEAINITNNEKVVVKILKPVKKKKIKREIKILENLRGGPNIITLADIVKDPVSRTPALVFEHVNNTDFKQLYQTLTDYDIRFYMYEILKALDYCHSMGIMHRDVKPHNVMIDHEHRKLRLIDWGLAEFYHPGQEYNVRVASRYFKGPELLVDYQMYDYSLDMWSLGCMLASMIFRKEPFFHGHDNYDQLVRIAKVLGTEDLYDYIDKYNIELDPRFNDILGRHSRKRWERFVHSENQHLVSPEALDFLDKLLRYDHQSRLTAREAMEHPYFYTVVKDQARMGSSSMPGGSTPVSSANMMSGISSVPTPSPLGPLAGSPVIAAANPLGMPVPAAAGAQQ

[7] = target: Casein kinase I isoform gamma-1 (Homo sapiens, UniProt Q9HCP0); assay: Inhibition of CSNK1G1 (unknown origin)
Chain of Casein kinase I isoform gamma-1 (Q9HCP0 whole entry, canonical isoform): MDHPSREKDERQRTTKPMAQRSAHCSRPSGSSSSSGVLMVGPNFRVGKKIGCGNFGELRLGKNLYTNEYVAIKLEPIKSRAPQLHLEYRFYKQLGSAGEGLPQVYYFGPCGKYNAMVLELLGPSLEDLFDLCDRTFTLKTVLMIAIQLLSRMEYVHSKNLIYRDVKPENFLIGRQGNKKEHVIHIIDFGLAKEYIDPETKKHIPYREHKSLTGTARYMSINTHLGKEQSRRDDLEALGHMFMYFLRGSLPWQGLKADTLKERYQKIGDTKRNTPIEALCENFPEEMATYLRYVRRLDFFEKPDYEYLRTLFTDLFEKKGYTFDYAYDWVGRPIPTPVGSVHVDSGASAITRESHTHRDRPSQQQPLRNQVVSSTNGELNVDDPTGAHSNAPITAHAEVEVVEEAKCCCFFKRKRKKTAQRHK

[8] = system: Mus musculus; assay: Effect on APP processing pathway in wildtype mouse assessed as full length APP protein signal intensity in cortex at 1200 ppm administered as rodent starting from 1.5 months and measured after 7 months (reference value: 0.124 to 27.917 %); assay type: functional; settings: route po, time 5.5 months, 4015 h
[9] = system: Mus musculus; assay: Antialzheimer activity in 5XFAD mouse assessed as number of Thio-S positive plaques per FOV in somatosensory cortex at 1200 ppm administered as rodent chow starting from 1.5 months and measured after 7 months by Thio-S staining based confocal microscopic analysis (reference value: 22 to 106); assay type: functional; settings: route po, time 5.5 months, 4015 h
[10] = system: Mus musculus; assay: Antialzheimer activity in 5XFAD mouse assessed as amyloidbeta40 level in detergent soluble cortex fraction measured per microgram protein at 1200 ppm administered as rodent chow starting from 1.5 months and measured after 4 months by ELISA (reference value: 0 to 0.089 pg); assay type: functional; settings: route po, time 2.5 months, 1825 h
Procedure, shortened: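 PLX5622 at 1200 ppm in chow given to 5xFAD mice from 1.5 months to 4 or 7 months of age; cortex and thalamus homogenized in TPER (detergent-soluble), pellets re-homogenized in 70% formic acid and spun 100,000 g, 1 h, 4 °C (insoluble); protein by Bradford/Lowry; Aβ species measured by Meso Scale electrochemiluminescence immunoassay, normalized to protein; n = 7–8 per group at 7 months.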

[11] = Effect on Csf1r RPKM gene expression in wild type mouse cortex at 1200 ppm administered as rodent chow starting from 1.5 months and measured after 7 months by RNA-Seq analysis (reference value: 18.302 to 19.220 RPKM); assay type: functional; settings: route po, time 5.5 months, 4015 h
[12] = target: Death-associated protein kinase 1 (Homo sapiens, UniProt P53355); assay: Inhibition of DAPK1 (unknown origin)
[13] = system: Mus musculus; assay: Prevention of C1qc gene upregulation in 5XFAD mouse hippocampus at 1200 ppm administered as rodent chow starting from 1.5 months and measured after 7 months by Nanostring analysis; assay type: functional, tissue-based; settings: route po, time 5.5 months
[14] = Prevention of Dync1i1 gene downregulation in 5XFAD mouse hippocampus assessed as percent change in Reads Per kilo base per Million mapped reads at 1200 ppm administered as rodent chow starting from 1.5 months and measured after 7 months by RNA-Seq analysis (reference value: 65.184 to 88.242 %); assay type: functional; settings: route po, time 5.5 months, 4015 h
[15] = target: Tyrosine-protein kinase JAK2 (Homo sapiens, UniProt O60674); assay: Inhibition of JAK2 (unknown origin)
Chain of Tyrosine-protein kinase JAK2 (O60674 whole entry): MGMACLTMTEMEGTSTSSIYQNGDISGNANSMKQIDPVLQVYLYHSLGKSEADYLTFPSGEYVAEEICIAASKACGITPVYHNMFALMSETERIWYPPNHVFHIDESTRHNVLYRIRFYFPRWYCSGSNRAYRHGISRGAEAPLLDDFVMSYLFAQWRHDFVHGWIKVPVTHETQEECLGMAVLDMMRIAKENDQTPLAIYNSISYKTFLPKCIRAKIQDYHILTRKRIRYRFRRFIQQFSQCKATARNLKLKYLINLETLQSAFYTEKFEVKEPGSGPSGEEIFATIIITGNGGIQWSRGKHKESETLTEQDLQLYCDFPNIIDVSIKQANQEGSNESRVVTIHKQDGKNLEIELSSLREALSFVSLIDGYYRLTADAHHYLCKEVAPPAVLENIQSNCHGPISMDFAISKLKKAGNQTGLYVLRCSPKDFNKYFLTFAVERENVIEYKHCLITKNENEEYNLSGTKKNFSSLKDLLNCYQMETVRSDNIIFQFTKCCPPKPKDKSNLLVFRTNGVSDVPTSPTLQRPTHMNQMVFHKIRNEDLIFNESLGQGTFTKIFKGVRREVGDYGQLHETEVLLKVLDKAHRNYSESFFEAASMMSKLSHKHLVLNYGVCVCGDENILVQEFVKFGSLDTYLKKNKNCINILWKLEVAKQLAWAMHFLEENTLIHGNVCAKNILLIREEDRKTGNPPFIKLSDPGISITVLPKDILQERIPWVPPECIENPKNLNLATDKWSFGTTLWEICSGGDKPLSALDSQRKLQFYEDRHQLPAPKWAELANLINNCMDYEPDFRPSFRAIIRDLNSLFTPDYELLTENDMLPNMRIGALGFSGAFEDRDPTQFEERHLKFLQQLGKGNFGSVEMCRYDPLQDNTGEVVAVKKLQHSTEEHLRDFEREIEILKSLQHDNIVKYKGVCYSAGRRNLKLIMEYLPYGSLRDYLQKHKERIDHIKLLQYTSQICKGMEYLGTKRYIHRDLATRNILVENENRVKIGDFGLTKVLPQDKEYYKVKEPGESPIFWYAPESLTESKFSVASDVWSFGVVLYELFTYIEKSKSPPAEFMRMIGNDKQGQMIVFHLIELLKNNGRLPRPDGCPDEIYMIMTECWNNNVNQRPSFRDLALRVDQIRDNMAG

[16] = system: Mus musculus; assay: Antialzheimer activity in wildtype mouse assessed as number of Iba positive cells per FOV in […] cortex at 1200 ppm administered as rodent chow starting from 1.5 months and measured after 7 months (reference value: 322 to 632); assay type: functional; settings: route po, time 5.5 months, 4015 h
[17] = Effect on Cst7 gene expression in wild type mouse thalamus at 1200 ppm administered as rodent chow starting from 1.5 months and measured after 7 months by RNA-Seq analysis (reference value: 0 to 1.803 RPKM); assay type: functional; settings: route po, time 5.5 months, 4015 h
[18] = Effect on Cst7 gene expression in 5XFAD mouse thalamus at 1200 ppm administered as rodent chow starting from 1.5 months and measured after 7 months by RNA-Seq analysis (reference value: 9.686 to 22.113 RPKM); assay type: functional; settings: route po, time 5.5 months, 4015 h
[19] = Effect on Siglech gene expression in 5XFAD mouse thalamus at 1200 ppm administered as rodent chow starting from 1.5 months and measured after 7 months by RNA-Seq analysis (reference value: 4.466 to 6.336 RPKM); assay type: functional; settings: route po, time 5.5 months, 4015 h
[20] = target: Protein kinase C iota type (Homo sapiens, UniProt P41743); assay: Inhibition of PRKCI (unknown origin)
Chain of Protein kinase C iota type (P41743 whole entry): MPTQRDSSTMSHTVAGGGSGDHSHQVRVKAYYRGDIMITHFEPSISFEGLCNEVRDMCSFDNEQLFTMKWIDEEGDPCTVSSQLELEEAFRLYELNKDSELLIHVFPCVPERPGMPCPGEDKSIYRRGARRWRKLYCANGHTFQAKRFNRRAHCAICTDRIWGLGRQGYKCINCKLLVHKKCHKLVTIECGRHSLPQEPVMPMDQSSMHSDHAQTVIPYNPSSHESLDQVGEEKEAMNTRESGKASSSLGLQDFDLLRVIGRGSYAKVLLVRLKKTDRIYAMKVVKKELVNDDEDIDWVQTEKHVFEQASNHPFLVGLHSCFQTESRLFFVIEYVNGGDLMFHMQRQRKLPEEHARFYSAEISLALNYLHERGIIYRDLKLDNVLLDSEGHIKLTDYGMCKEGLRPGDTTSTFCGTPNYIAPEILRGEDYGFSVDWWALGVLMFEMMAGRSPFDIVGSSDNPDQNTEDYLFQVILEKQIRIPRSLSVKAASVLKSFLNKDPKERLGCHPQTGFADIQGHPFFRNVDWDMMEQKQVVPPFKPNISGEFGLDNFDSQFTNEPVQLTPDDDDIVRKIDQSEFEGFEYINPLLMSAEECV

[21] = system: Mus musculus; assay: Antialzheimer activity in 5XFAD mouse assessed as iron reactivity by measuring hemosiderin intensity of prussian blue staining in […] cortex at 1200 ppm administered as rodent chow starting from 1.5 months and measured after 4 months by confocal microscopic analysis (reference value: 0.1 to 8.816 a.u.); assay type: functional; settings: route po, time 2.5 months, 1825 h
Procedure, shortened: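 Wild-type or 5xFAD mice fed PLX5622 (1200 ppm) in AIN-76A chow from 1.5 months of age, examined in 4- and 7-month-old cohorts. Brain sections stained with a Prussian blue kit per kit instructions to detect iron deposits (microbleeds).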

[22] = target: Tyrosine-protein kinase Fer (Homo sapiens, UniProt P16591); assay: Inhibition of FER (unknown origin)
Chain of Tyrosine-protein kinase Fer (P16591 whole entry): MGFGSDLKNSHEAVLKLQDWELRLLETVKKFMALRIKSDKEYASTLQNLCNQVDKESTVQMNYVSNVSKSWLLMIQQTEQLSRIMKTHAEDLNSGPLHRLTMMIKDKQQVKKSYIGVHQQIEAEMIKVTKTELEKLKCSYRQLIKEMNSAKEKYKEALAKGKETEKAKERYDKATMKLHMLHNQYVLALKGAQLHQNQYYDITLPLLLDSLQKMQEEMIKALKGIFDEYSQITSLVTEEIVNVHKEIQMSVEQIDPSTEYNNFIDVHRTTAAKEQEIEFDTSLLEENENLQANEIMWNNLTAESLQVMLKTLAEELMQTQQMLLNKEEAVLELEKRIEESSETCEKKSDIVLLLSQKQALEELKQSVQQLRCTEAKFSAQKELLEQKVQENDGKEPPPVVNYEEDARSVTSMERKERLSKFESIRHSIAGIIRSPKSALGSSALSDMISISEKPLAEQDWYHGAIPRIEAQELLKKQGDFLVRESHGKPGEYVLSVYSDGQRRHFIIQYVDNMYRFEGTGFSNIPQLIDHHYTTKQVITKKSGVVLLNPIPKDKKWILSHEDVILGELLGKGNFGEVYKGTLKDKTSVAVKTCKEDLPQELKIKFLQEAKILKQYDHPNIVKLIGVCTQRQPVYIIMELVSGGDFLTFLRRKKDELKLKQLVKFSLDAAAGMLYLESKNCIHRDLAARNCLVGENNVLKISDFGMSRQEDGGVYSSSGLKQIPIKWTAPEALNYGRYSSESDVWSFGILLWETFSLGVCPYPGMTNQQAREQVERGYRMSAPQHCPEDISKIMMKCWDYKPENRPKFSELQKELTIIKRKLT

[23] = system: Mus musculus; assay: Antialzheimer activity in 5XFAD mouse assessed as average diameter of claudin-5 blood vessels in Thio-S negative retro spinal cortex at 1200 ppm administered as rodent chow starting from 1.5 months and measured after 4 months by immunolabeling analysis; assay type: functional; settings: route po, time 2.5 months, 1825 h

COc1ncc(F)cc1CNc1ccc(Cc2c[nH]c3ncc(C)cc23)c(F)n1 [PLX-5622]
Kp at 336 h [1]: 0.22 | half-life [2]: 2.6 h | Activity [3]: 91.327% | IC50 [4]: 1100 nM | Activity [5]: Active | IC50 [6]: > 1000 nM | IC50 [7]: > 1000 nM | Activity [8]: 0.823% | Activity [9]: 2 | Activity [10]: 0 pg | Activity [11]: 0.073 RPKM | IC50 [12]: > 1000 nM | Activity [13]: Active | Activity [14]: 89.818% | IC50 [15]: > 1000 nM | Activity [16]: 0 | Activity [17]: 0 RPKM | Activity [18]: 0.096 RPKM | Activity [19]: 0 RPKM | IC50 [20]: > 1000 nM | Flu intensity [21]: 6.682 a.u. | IC50 [22]: > 1000 nM | Activity [23]: 1.786 um

— ChEMBL document CHEMBL5649170, “Sustained microglial depletion with CSF1R inhibitor impairs parenchymal plaque development in an Alzheimer's disease model” (Nat Commun, 2019)
